Assay results taken from ChEMBL document CHEMBL1151795, “Novel iron complexes bearing N6-substituted adenosine derivatives: synthesis, magnetic, 57Fe Mössbauer, DFT, and in vitro cytotoxicity studies” (Bioorg Med Chem, 2008).

Key:
Type in all cases: functional, cell-based
[1] = tested on: G-361; test: Cytotoxicity against human G361 cells after 72 hrs by calcein acetoxymethyl assay
Procedure, shortened: (§1)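 Tumour cells kept in DMEM at 37 °C, 5% CO₂, 100% humidity; seeded at about 1.25 × 10⁵ cells/ml and preincubated 12 h. Compounds added at 0.5–50 μM (0.5–200 μM for FeCl₃·6H₂O) for 72 h. Live cells then stained 1 h with calcein AM and fluorescence read at 485/538 nm. IC₅₀ estimated as concentration lethal to 50% of cells; mean of three values.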

[2] = tested on: HOS; test: Cytotoxicity against human HOS cells after 72 hrs by calcein acetoxymethyl assay; procedure, shortened: as §1
[3] = tested on: K562; test: Cytotoxicity against human K562 cells after 72 hrs by calcein acetoxymethyl assay; procedure, shortened: as §1
[4] = tested on: MCF7; test: Cytotoxicity against human MCF7 cells after 72 hrs by calcein acetoxymethyl assay; procedure, shortened: as §1

Molecule | IC50 ([1]; Homo sapiens, G-361, 72 h) | IC50 ([2]; Homo sapiens, HOS, 72 h) | IC50 ([3]; Homo sapiens, K562, 72 h) | IC50 ([4]; Homo sapiens, MCF7, 72 h) | IC50 ([1]; g-361) | IC50 ([2]; hos) | IC50 ([3]; k562) | IC50 ([4]; mcf7)
OC[C@@H]1O[C@H](n2cnc3c(NCc4ccc(F)cc4)ncnc32)[C@@H](O)[C@H]1O | > 50 µM | > 50 µM | > 50 µM | > 50 µM |  |  |  | 
OC[C@@H]1O[C@H](n2cnc3c(NCc4ccc(OC(F)(F)F)cc4)ncnc32)[C@@H](O)[C@H]1O | > 50 µM | > 50 µM | > 50 µM | > 50 µM |  |  |  | 
FeCl3.6H2O |  |  |  |  | > 200 µM | > 200 µM | > 200 µM | > 200 µM
